In PubChem BioAssay:
Inconclusive results are not listed.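 The calls were made as follows, unless noted: active = viability increase at or above a cutoff of the median across tested compounds plus 3 SD (cut at about 8.5% in these data, passing the limit was not always enough); inconclusive = some gains above the cutoff, reason not given; inactive = the rest.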

Experiments:
[1] = S. cerevisiae growth inhibition in permissive medium (OD615), pilot counter-assay for S. cerevisiae lifespan shortening project, permissive growth control (AID 705;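 active = growth inhibition above 25% in both replicates, a cutoff set 3 SD above the mean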); details: OD615, 24 h, at 10 µM, hits give high values
Procedure, shortened: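 Test system: Saccharomyces cerevisiae strain carrying genetically modified DeaD replicative-lifespan system; buffer or medium: SC raffinose/galactose permissive medium; dosing: one dose 10 µM, DMSO 0.25% final; times: 24 h exposure, 30 °C; measured by: OD at 615 nm; read-out basis: growth inhibition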

[2] = S. cerevisiae growth inhibition in restrictive medium, OD615, pilot screen, restrictive growth control, yeast lifespan reduction project (AID 706;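 active = growth inhibition above a set limit, 3 SD over mean compound inhibition, in both replicates, cut at about 43% in these data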;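 also: modified DeaD lifespan yeast strain shifted to restrictive glucose medium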); details: OD615, 48 h, at 10 µM, hits give high values
Procedure, shortened: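 material = engineered S. cerevisiae DeaD strain | buffer or medium = glucose-based CSMM-D restrictive medium | dosing = one concentration, 10 µM final, 0.25% DMSO | schedule = 4 h pre-growth plus 48 h compound exposure, 30 °C | detection = OD615 absorbance reading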

[3] = doxorubicin toxicity protection in MRP-1 cells – H69AR cells, CellTiter-Glo, duplicate, MRP-1 activator project, pilot screen (AID 807); details: H69AR viability with doxorubicin, CellTiter-Glo luminescence; at 10 µM; hits give high values;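 also: compound pretreatment 18-22 h then 72 h combined with doxorubicin; 0% = doxorubicin alone and 100% = vehicle without doxorubicin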
[4] = viability of PTEN-null HCT116 cells – cell-based, HCT116 clonal line, CellTiter-Glo, pilot screen (AID 824;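 active = viability at or below 27.92% in each of two runs, the all-compound median minus 4 SD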;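 also: 0% = 20 µM Hyamine control and 100% = vehicle cell control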); details: HCT116 PTEN-deleted viability, 60 h, at 10 µM, hits give low values
[5] = RAM pathway blockade in budding yeast – dse1pr::URA3 reporter, 5-FOA selection, pilot screen (AID 869;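 active = inhibition over a set limit, the all-compound mean plus 3 SD, in both replicate runs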;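 also: 0% = DMSO wells with no growth and 100% = 10 µM 1-NA-PP1 with full growth; RAM network block rescues cells from 5-FOA so hits raise OD615 growth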); details: S. cerevisiae dse1pr::URA3 5-FOA growth, OD615, 2 d; at 10 µM; hits give high values; strain carries analog-sensitive mutant Cbk1 kinase
[6] = RAM signaling pathway blockade in yeast – S. cerevisiae, Pdr1DBD-CYC8 efflux-inhibited sensitized strain, primary screen (AID 1298;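 active = RAM network inhibition above 8.4% in each of two replicates, 3 SD over the compound average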;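 also: 0% = DMSO untreated cells without growth and 100% = 10 µM 1-NA-PP1 full growth; higher means more yeast growth rescued from 5-FOA killing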); details: S. cerevisiae cbk1-as DSE1-URA3 strain, 5-FOA growth OD615, 2 d; at 50 µM; hits give high values

COc1ccc(OC)c(S(=O)(=O)N2CCCCC2C(=O)N2CCN(c3ccccn3)CC2)c1 (centres undefined)
inactive: growth inhibition [1] 1.82% | growth inhibition [2] -0.22% | viability increase [3] -4.71% | viability [4] 91.8% | inhibition [5] 1.77% | RAM network inhibition [6] 7.83%

CCN1C=C(C(=O)OC)C(c2cccc(C)c2)C(C(=O)OC)=C1
inactive: growth inhibition [1] -1.2% | growth inhibition [2] -11.5% | viability increase [3] -3.43% | viability [4] 86% | inhibition [5] 3.02% | RAM network inhibition [6] 4.35%

Cc1cc2ccccc2c(=O)n1CC(=O)NCC(=O)N(C)Cc1ccccc1
inactive: growth inhibition [1] -10.2% | growth inhibition [2] -4.71% | viability increase [3] -0.97% | viability [4] 98.6% | inhibition [5] 0.475% | RAM network inhibition [6] 5.32%

COc1ccc(S(=O)(=O)C(C#N)c2nc3ccccc3nc2N2CCC(C)CC2)cc1 (centres undefined)
inactive: growth inhibition [1] -12.1% | growth inhibition [2] -14.1% | viability increase [3] -4.72% | viability [4] 87.9% | inhibition [5] 3.85% | RAM network inhibition [6] 8.8%

O=c1c2c(nc3c(-c4ccccc4)c[nH]n13)CCCC2
inactive: growth inhibition [1] -7.02% | growth inhibition [2] -8.55% | viability increase [3] -5.26% | viability [4] 49.2% | inhibition [5] 1.02% | RAM network inhibition [6] 0.27%

CCOC(=O)c1c(NC(=O)OC)sc(C(=O)N(CC)CC)c1C
inactive: growth inhibition [1] -14.6% | growth inhibition [2] -12.4% | viability increase [3] -1.31% | viability [4] 93% | inhibition [5] 1.47% | RAM network inhibition [6] 1.79%

CCN1C(=S)SC(=O)C1=C1C=C(C)N(CCO)C(C)=C1
inactive: growth inhibition [1] 1.7% | growth inhibition [2] 23.4% | viability increase [3] -2.35% | viability [4] 95.3% | inhibition [5] 1.45% | RAM network inhibition [6] 0.11%

COc1ccc(Oc2ccc(S(=O)(=O)N3CCCCC3)cc2S(=O)(=O)N2CCCCC2)cc1
inactive: growth inhibition [1] -4.96% | growth inhibition [2] -0.32% | viability increase [3] -3.43% | viability [4] 87.1% | inhibition [5] 1.56% | RAM network inhibition [6] 3.99%

O=C(CCCSc1nc2ccccc2s1)NCc1ccco1
inactive: growth inhibition [1] 1.82% | growth inhibition [2] -1.56% | viability increase [3] -2.85% | viability [4] 86.3% | inhibition [5] 1.28% | RAM network inhibition [6] -0.82%

CCCOc1ccc(/C(O)=C2/C(=O)C(=O)N(CCN(C)C)C2c2ccco2)cc1 (centres undefined)
inactive: growth inhibition [1] -0.855% | growth inhibition [2] 13.9% | viability increase [3] -4.27% | viability [4] 99.6% | inhibition [5] -0.28% | RAM network inhibition [6] -1.54%

COC(=O)C1=C(C)N(c2ccc(F)cc2)C(=O)C1
inactive: growth inhibition [1] -6.78% | growth inhibition [2] -12.3% | viability increase [3] -2.11% | viability [4] 93.6% | inhibition [5] 1.19% | RAM network inhibition [6] -0.26%

COc1ccc(C)cc1NC(=O)CN(c1ccccc1)S(C)(=O)=O
inactive: growth inhibition [1] -7.61% | growth inhibition [2] -4.67% | viability increase [3] -1.58% | viability [4] 96% | inhibition [5] 0.74% | RAM network inhibition [6] 5.82%

CCOC(=O)N1CCc2c(sc(NC(=O)c3ccc(Cl)s3)c2C(N)=O)C1
inactive: growth inhibition [1] -0.755% | growth inhibition [2] 5.5% | viability increase [3] -2.73% | viability [4] 40% | inhibition [5] 0.53% | RAM network inhibition [6] -0.87%

CCCC(=O)Nc1cccc(C(=O)Nc2nccs2)c1
inactive: growth inhibition [1] -9.54% | growth inhibition [2] 0.885% | viability increase [3] 0.65% | viability [4] 102% | inhibition [5] 0.285% | RAM network inhibition [6] 0.41%

O=C(CCCOc1ccccc1)N1CCCc2ccccc21
inactive: growth inhibition [1] -0.835% | growth inhibition [2] -2.99% | viability increase [3] -2.01% | viability [4] 92.2% | inhibition [5] 0.825% | RAM network inhibition [6] 2.37%

CCNc1nc(Oc2ccc(C(=O)OCC)cc2)nc(SC)n1
inactive: growth inhibition [1] -5.11% | growth inhibition [2] 1.57% | viability increase [3] -1.58% | viability [4] 78.9% | inhibition [5] 2.05% | RAM network inhibition [6] 2.82%

CCC(=O)Nc1sc2c(c1C#N)CC(C)(C)NC2(C)C
inactive: growth inhibition [1] -7.39% | growth inhibition [2] -4.29% | viability increase [3] 0.09% | viability [4] 100% | inhibition [5] 1.89% | RAM network inhibition [6] 0.46%

CCC(=O)N1CCc2cc(Br)cc(S(=O)(=O)NCc3ccco3)c21
inactive: growth inhibition [1] -4% | growth inhibition [2] -12.8% | viability increase [3] -5.07% | viability [4] 96.8% | inhibition [5] 1.7% | RAM network inhibition [6] 1.85%

CC(C)(Oc1ccc(Cl)cc1)C(=O)OCC(=O)N1CCCC1
inactive: growth inhibition [1] -8.95% | growth inhibition [2] -11% | viability increase [3] -2.58% | viability [4] 96.5% | inhibition [5] 0.455% | RAM network inhibition [6] -1.13%

Cc1cccc(-n2ncc3c(NCc4ccccc4)ncnc32)c1
inactive: growth inhibition [1] 5.07% | growth inhibition [2] 12.1% | viability increase [3] -5.25% | viability [4] 31.8% | inhibition [5] 1.38% | RAM network inhibition [6] 11.8%

CC(Oc1ccc(Cl)cc1Cl)C(=O)NCc1ccncc1 (centres undefined)
inactive: growth inhibition [1] -10.3% | growth inhibition [2] -7.06% | viability increase [3] -4.17% | viability [4] 89.1% | inhibition [5] 1.26% | RAM network inhibition [6] 1.89%

O=C(C1CC1)N1CCc2cc(Br)cc(S(=O)(=O)N3CCCCCC3)c21
inactive: growth inhibition [1] -4% | growth inhibition [2] -6.99% | viability increase [3] -3.17% | viability [4] 82.1% | inhibition [5] 1.66% | RAM network inhibition [6] 5.99%

CCC(C)(C(=O)NC1CCCC1)N(C(=O)CNC(C)=O)c1ccccc1 (centres undefined)
inactive: growth inhibition [1] -11.6% | growth inhibition [2] -1.64% | viability increase [3] -1.96% | viability [4] 98.3% | inhibition [5] 3.23% | RAM network inhibition [6] 3.45%

CN1CCN(C(=O)c2c(NC(=O)c3ccco3)sc3c2CCC(C(C)(C)C)C3)CC1 (centres undefined)
inactive: growth inhibition [1] -11.3% | growth inhibition [2] 1.13% | viability increase [3] -2.04% | viability [4] 79.9% | inhibition [5] -0.17% | RAM network inhibition [6] 0.15%

Cc1csc(NC(=O)NC2(C(F)(F)F)Oc3ccccc3O2)n1
inactive: growth inhibition [1] -6.66% | growth inhibition [2] 0.47% | viability increase [3] -6.08% | viability [4] 84.3% | inhibition [5] 0.995% | RAM network inhibition [6] 5.12%

CC1(C)CC(=O)C=C(Nc2cc(-c3ccccc3)[nH]n2)C1
inactive: growth inhibition [1] -9.89% | growth inhibition [2] 3.12% | viability increase [3] -6.97% | viability [4] 93.4% | inhibition [5] -0.355% | RAM network inhibition [6] 2.78%

c1csc(CNc2ncnc3sccc23)c1
inactive: growth inhibition [1] 3.62% | growth inhibition [2] -3.59% | viability increase [3] -2% | viability [4] 62.7% | inhibition [5] 2.05% | RAM network inhibition [6] 4.4%

COC(=O)C1=C(C)NC2=C(C(=O)CC(c3cccs3)C2)C1c1ccsc1 (centres undefined)
inactive: growth inhibition [1] -7.01% | growth inhibition [2] 2.53% | viability increase [3] -6.75% | viability [4] 40.1% | inhibition [5] 1.25% | RAM network inhibition [6] 4.86%

CCc1c(C)sc(NC(=O)C2CCCCC2C(=O)O)c1C(N)=O (centres undefined)
inactive: growth inhibition [1] 15.1% | growth inhibition [2] 25.8% | viability increase [3] -4% | viability [4] 101% | inhibition [5] 1.77% | RAM network inhibition [6] 9.48%

CCOC(=O)N1CCN(C(=O)CN(c2cccc(C)c2)S(=O)(=O)c2ccccc2)CC1
inactive: growth inhibition [1] -9.07% | growth inhibition [2] -2.69% | viability increase [3] -2.44% | viability [4] 97.8% | inhibition [5] -0.31% | RAM network inhibition [6] 0.62%

COc1cc(C2CC(=O)C=C(O)C2)cc(OC)c1OC (centres undefined)
inactive: growth inhibition [1] -7.01% | growth inhibition [2] -6.56% | viability increase [3] 0.41% | viability [4] 99% | inhibition [5] 0.785% | RAM network inhibition [6] 5.78%

CCOC(=O)N1CCN(C(=O)CN(c2ccc(Cl)c(C(F)(F)F)c2)S(C)(=O)=O)CC1
inactive: growth inhibition [1] -5.69% | growth inhibition [2] -17.2% | viability increase [3] -4.27% | viability [4] 90.3% | inhibition [5] -0.06% | RAM network inhibition [6] 3.68%

COc1cc(NC(=O)C2CC2)c(C(=O)O)cc1OC
inactive: growth inhibition [1] -3.4% | growth inhibition [2] 7.62% | viability increase [3] -2.58% | viability [4] 100% | inhibition [5] 1.68% | RAM network inhibition [6] -0.36%

C(=C\CSc1nnnn1-c1ccccc1)/CSc1nnnn1-c1ccccc1
inactive: growth inhibition [1] -9.57% | growth inhibition [2] -3.65% | viability increase [3] -1.58% | viability [4] 87.6% | inhibition [5] 3.83% | RAM network inhibition [6] 10%

CC1Cc2ccccc2N1Cc1nc2scc(-c3cccs3)c2c(=O)[nH]1 (centres undefined)
inactive: growth inhibition [1] 1.81% | growth inhibition [2] 0.44% | viability increase [3] -3.6% | viability [4] 95.3% | inhibition [5] 1.77% | RAM network inhibition [6] 5.16%

O=C(O)CNS(=O)(=O)c1ccc(F)cc1
inactive: growth inhibition [1] -6.07% | growth inhibition [2] -7.54% | viability increase [3] -0.77% | viability [4] 94.4% | inhibition [5] 2.21% | RAM network inhibition [6] 0.32%

CCSc1nc2ccccc2n1CC(=O)N1CCOCC1
inactive: growth inhibition [1] -4.23% | growth inhibition [2] 1.08% | viability increase [3] -3.2% | viability [4] 92.4% | inhibition [5] 0.915% | RAM network inhibition [6] 0.98%

O=C(CCCC(=O)N1CCCc2ccccc21)N1CCCc2ccccc21
inactive: growth inhibition [1] -8.11% | growth inhibition [2] -5.5% | viability increase [3] -4.74% | viability [4] 95.3% | inhibition [5] 2.04% | RAM network inhibition [6] 1.5%

CCOC(=O)CNS(=O)(=O)CCN1C(=O)c2ccccc2C1=O
inactive: growth inhibition [1] -8.36% | growth inhibition [2] -4.12% | viability increase [3] 0.26% | viability [4] 94.3% | inhibition [5] 2.52% | RAM network inhibition [6] 0.77%
